Calls of active or inactive are those of the source. The calls are words filed in the database; no cut-off is given here.
Columns and labels:
[1] = Inhibition of collagen binding to integrin alpha-2-beta-1 by ELISA; design: species or system Homo sapiens
Summary of the method: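 Collagen type I (soluble) immobilized on 96-well plate; recombinant GST-tagged α2 I-domain added with increasing concentrations of inhibitor. Bound I-domain detected with peroxidase-conjugated anti-GST antibody, colorimetric read at 405 nm; IC50 derived from concentration series.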

[2] = Inhibition of collagen binding to integrin alpha-2-beta-1 in intact platelets; design: species or system Homo sapiens
Summary of the method: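 Gel-filtered human platelets allowed to adhere to type I collagen immobilized on 96-well plates in presence of inhibitor; inhibition scored by number of bound platelets.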

[3] = system: Platelet; experiment: Inhibition of collagen-induced platelet aggregation at 5 uM; type: functional, cell-based; conditions: Homo sapiens

Row | SMILES | IC50 [1] | IC50 [2] | Activity [3]
1 | NCCSc1c(N)cccc1NC(=O)c1cccc(C(=O)Nc2cccc(NC(=O)[C@@H](N)Cc3ccc4ccccc4c3)c2SCCN)c1 | > 50 µM | 85.3 µM | 
2 | NCCSc1c(N)cccc1NC(=O)c1cccc(C(=O)Nc2cccc(NC(=O)[C@H](N)Cc3cccnc3)c2SCCN)c1 | > 50 µM | > 100 µM | 
3 | CC(C)(C)c1cc(NC(=O)CN)c(SCCN)c(NC(=O)c2cccc(C(=O)Nc3cc(C(C)(C)C)cc(NC(=O)CN)c3SCCN)c2)c1 | > 50 µM | > 100 µM | 
4 | CC(C)(C)c1cc(NC(=O)c2cccc(C(=O)Nc3cc(C(C)(C)C)cc(NC(=O)[C@H](N)Cc4c[nH]c5ccccc45)c3SCCN)c2)c(SCCN)c(NC(=O)[C@H](N)Cc2c[nH]c3ccccc23)c1 | > 20 µM | 17.3 µM | 
5 | CC(C)(C)c1ccc(SCCN)c(NC(=O)c2cc(C(=O)Nc3cc(C(C)(C)C)ccc3SCCN)c(OCCN)cc2OCCN)c1 | > 50 µM | > 100 µM | 
6 | NCCSc1c(NC(=O)c2cccc(C(=O)Nc3cccc(NC(=O)[C@H](N)Cc4ccc5ccccc5c4)c3SCCN)c2)cccc1NC(=O)[C@H](N)Cc1ccc2ccccc2c1 | 19.7 µM | 16.9 µM | 
7 | NCCSc1c(NC(=O)c2cccc(C(=O)Nc3cccc(NC(=O)[C@@H](N)Cc4ccc5ccccc5c4)c3SCCN)c2)cccc1NC(=O)[C@@H](N)Cc1ccc2ccccc2c1 | 6.23 µM | 10.1 µM | 
8 | CC(C)(C)c1cc(NC(=O)c2cccc(C(=O)Nc3cc(C(C)(C)C)cc(NC(=O)[C@H](N)Cc4cccnc4)c3SCCN)c2)c(SCCN)c(NC(=O)[C@H](N)Cc2cccnc2)c1 | > 50 µM | > 100 µM | 
9 | CC(C)(C)c1cc(NC(=O)c2cccc(C(=O)Nc3cc(C(C)(C)C)cc(NC(=O)[C@@H](N)Cc4ccc5ccccc5c4)c3SCCN)c2)c(SCCN)c(NC(=O)[C@@H](N)Cc2ccc3ccccc3c2)c1 | 4.8 µM | 3.4 µM | Active
10 | CC(C)(C)c1cc(NC(=O)c2cccc(C(=O)Nc3cc(C(C)(C)C)cc(NC(=O)[C@H](N)Cc4ccc5ccccc5c4)c3SCCN)c2)c(SCCN)c(NC(=O)[C@H](N)Cc2ccc3ccccc3c2)c1 | > 20 µM | 14.4 µM | 
11 | C[C@@H](N)C(=O)Nc1cc(C(C)(C)C)cc(NC(=O)c2cccc(C(=O)Nc3cc(C(C)(C)C)cc(NC(=O)[C@@H](C)N)c3SCCN)c2)c1SCCN | > 50 µM | > 100 µM | 
12 | CC(C)(C)c1cc(NC(=O)CCCN)c(SCCN)c(NC(=O)c2cccc(C(=O)Nc3cc(C(C)(C)C)cc(NC(=O)CCCN)c3SCCN)c2)c1 | > 50 µM | > 100 µM | 
13 | CC(C)(C)c1cc(NC(=O)c2cccc(C(=O)Nc3cc(C(C)(C)C)cc(NC(=O)[C@@H](N)CCCN=C(N)N)c3SCCN)c2)c(SCCN)c(NC(=O)[C@@H](N)CCCN=C(N)N)c1 | > 50 µM | > 100 µM | 
14 | NCCSc1c(N)cccc1NC(=O)c1cccc(C(=O)Nc2cccc(NC(=O)[C@H](N)Cc3ccc4ccccc4c3)c2SCCN)c1 | > 50 µM | 64.6 µM | 
15 | NCCOc1cc(C(=O)Nc2cccc(NC(=O)[C@H](N)Cc3ccccc3)c2SCCN)cc(C(=O)Nc2cccc(NC(=O)[C@H](N)Cc3ccccc3)c2SCCN)c1 | > 50 µM | 43.2 µM | 

— ChEMBL document CHEMBL1138073, “Arylamide derivatives as allosteric inhibitors of the integrin alpha2beta1/type I collagen interaction” (Bioorg Med Chem Lett, 2006)
